{
  "source": "ChEMBL document CHEMBL1124416",
  "about": "“5-(1-piperazinyl)-1H-1,2,4-triazol-3-amines as antihypertensive agents” (1989)",
  "key": {"Rattus norvegicus [1]": {"test_system": "Rattus norvegicus", "test": "Effect on the cardiovascular response to isoproterenol challenge was measured in conscious spontaneously hypertensive rats administered perorally at 50 mg/kg", "format": "functional, Heart", "settings": "route oral"}, "Rattus norvegicus [2]": {"test_system": "Rattus norvegicus", "test": "Assessment of antihypertensive activity at 100 mg/kg administered perorally by measuring the heart rate in rats", "format": "functional", "settings": "route oral"}, "Rattus norvegicus [3]": {"test_system": "Rattus norvegicus", "test": "Effect on the cardiovascular response to tyramine challenge was measured in conscious spontaneously hypertensive rats administered perorally at 50 mg/kg", "format": "functional, Heart", "settings": "route oral"}, "Rattus norvegicus [4]": {"test_system": "Rattus norvegicus", "test": "Effect on the cardiovascular response to tilt challenge was measured in conscious spontaneously hypertensive rats administered perorally at 1 mL/100g", "format": "functional, Heart", "in_short": "(§1)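 Male Okamoto-Aoki SHR, about 350 g, conscious, held supine with elastic tape; tail base locally anesthetized with 2% procaine sc. Control responses were recorded first. Vehicle (10 mL/kg) or compound was then given orally, and challenges were repeated 1 h later. Challenges were a 75° tilt for 30 s and iv agonists (epinephrine 1 or 2 μg/kg). Read-out was change in MABP (mmHg); paired Student's t test.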"}, "Rattus norvegicus [5]": {"test_system": "Rattus norvegicus", "test": "Effect on the cardiovascular response to angiotensin II challenge was measured in conscious spontaneously hypertensive rats administered perorally at 50 mg/kg", "format": "functional, Heart", "settings": "route oral"}, "Rattus norvegicus [6]": {"test_system": "Rattus norvegicus", "test": "Effect on the cardiovascular response to epinephrine (1ug/kg, iv) challenge was measured in conscious spontaneously hypertensive rats administered perorally at 1 mL/100g", "format": "functional, Heart", "in_short": "as §1"}, "Rattus norvegicus [7]": {"test_system": "Rattus norvegicus", "test": "Effect on the cardiovascular response to tilt challenge was measured in conscious spontaneously hypertensive rats administered perorally at 50 mg/kg", "format": "functional, Heart", "settings": "route oral", "in_short": "as §1"}, "Rattus norvegicus [8]": {"test_system": "Rattus norvegicus", "test": "Effect on the […] was measured in conscious spontaneously hypertensive rat administered perorally at 1 mL/100g", "format": "functional, Heart"}, "Rattus norvegicus [9]": {"test_system": "Rattus norvegicus", "test": "Effect on the cardiovascular response to isoproterenol challenge was measured in conscious spontaneously hypertensive rats administered perorally at 1 mL/100g", "format": "functional, Heart"}, "Rattus norvegicus [10]": {"test_system": "Rattus norvegicus", "test": "Effect on the cardiovascular response to isoproterenol challenge was measured in conscious spontaneously hypertensive rats administered perorally at 8 mL/100 g", "format": "functional, Heart"}, "Rattus norvegicus [11]": {"test_system": "Rattus norvegicus", "test": "Effect on the cardiovascular response to angiotensin II challenge was measured in conscious spontaneously hypertensive rats administered perorally at 1 mL/100g", "format": "functional, Heart"}, "Rattus norvegicus [12]": {"test_system": "Rattus norvegicus", "test": "Effect on the cardiovascular response to ACH challenge was measured in conscious spontaneously hypertensive rats administered perorally at 50 mg/kg", "format": "functional, Heart", "settings": "route oral"}, "Rattus norvegicus [13]": {"test_system": "Rattus norvegicus", "test": "The antihypertensive activity was assessed by measuring the heart rate in rats when administered at 50 mg/kg", "format": "functional", "in_short": "(§2)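 16-week-old male SH rats (Okamoto) were dosed by oral gavage in 3% starch in normal saline (2 mL/kg), plus an oral saline load of 25 mL/kg. They were redosed at 24 h without the saline load. MABP and HR were taken by direct femoral arterial puncture under local anesthesia 4 h after the second dose. HR was rounded to 10 bpm.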"}, "Rattus norvegicus [14]": {"test_system": "Rattus norvegicus", "test": "Effect on the cardiovascular response to norepinephrine challenge was measured in conscious spontaneously hypertensive rats administered perorally at 50 mg/kg", "format": "functional, Heart", "settings": "route oral"}, "Rattus norvegicus [15]": {"test_system": "Rattus norvegicus", "test": "Effect on the cardiovascular response to norepinephrine challenge was measured in conscious spontaneously hypertensive rats administered perorally at 8 mL/100 g", "format": "functional, Heart"}, "Rattus norvegicus [16]": {"test_system": "Rattus norvegicus", "test": "Effect on the cardiovascular response to epinephrine (2ug/kg, iv) challenge was measured in conscious spontaneously hypertensive rats administered perorally at 50 mg/kg", "format": "functional, Heart", "settings": "route oral", "in_short": "as §1"}, "Rattus norvegicus [17]": {"test_system": "Rattus norvegicus", "test": "Effect on the cardiovascular response to tyramine challenge was measured in conscious spontaneously hypertensive rats administered perorally at 8 mL/100 g", "format": "functional, Heart"}, "Rattus norvegicus [18]": {"test_system": "Rattus norvegicus", "test": "The antihypertensive activity was assessed by measuring the mean arterial blood pressure in rats when administered at 50 mg/kg", "format": "functional", "in_short": "as §2"}, "Rattus norvegicus [19]": {"test_system": "Rattus norvegicus", "test": "Effect on the cardiovascular response to epinephrine (2ug/kg, iv) challenge was measured in conscious spontaneously hypertensive rats administered perorally at 1 mL/100g", "format": "functional, Heart", "in_short": "as §1"}, "Rattus norvegicus [20]": {"test_system": "Rattus norvegicus", "test": "Effect on the cardiovascular response to DMPP challenge was measured in conscious spontaneously hypertensive administered perorally rats at 1 mL/100g", "format": "functional, Heart"}, "Rattus norvegicus [21]": {"test_system": "Rattus norvegicus", "test": "The antihypertensive activity was assessed by measuring the heart rate in rats when administered at 25 mg/kg", "format": "functional", "in_short": "as §2"}, "Rattus norvegicus [22]": {"test_system": "Rattus norvegicus", "test": "The antihypertensive activity was assessed by measuring the mean arterial blood pressure in rats when administered at 25 mg/kg", "format": "functional", "in_short": "as §2"}, "Rattus norvegicus [23]": {"test_system": "Rattus norvegicus", "test": "Effect on the cardiovascular response to norepinephrine challenge was measured in conscious spontaneously hypertensive rats administered perorally at 1 mL/100g", "format": "functional, Heart"}, "Rattus norvegicus [24]": {"organism": "Rattus norvegicus", "format": "functional, Artery", "settings": "dose 100 mg/kg; route oral"}, "Rattus norvegicus [25]": {"test_system": "Rattus norvegicus", "test": "Effect on the cardiovascular response to ACH challenge was measured in conscious spontaneously hypertensive rats administered perorally at 1 mL/100g", "format": "functional, Heart"}, "Rattus norvegicus [26]": {"test_system": "Rattus norvegicus", "test": "Effect on the cardiovascular response to ACH challenge was measured in conscious spontaneously hypertensive rats administered perorally at 8 mL/100 g", "format": "functional, Heart"}, "Rattus norvegicus [27]": {"test_system": "Rattus norvegicus", "test": "Effect on the cardiovascular response to epinephrine (1ug/kg, iv) challenge was measured in conscious spontaneously hypertensive rats administered perorally at 50 mg/kg", "format": "functional, Heart", "settings": "route oral", "in_short": "as §1"}, "Rattus norvegicus [28]": {"test_system": "Rattus norvegicus", "test": "Effect on the cardiovascular response to DMPP challenge was measured in conscious spontaneously hypertensive rats administered perorally at 50 mg/kg", "format": "functional, Heart", "settings": "route oral"}, "Rattus norvegicus [29]": {"test_system": "Rattus norvegicus", "test": "Effect on the cardiovascular response to angiotensin II challenge was measured in conscious spontaneously hypertensive rats administered perorally at 8 mL/100 g", "format": "functional, Heart"}},
  "data": [
    {"smiles": "Nc1n[nH]c(N2CCN(Cc3cccc(Cl)c3)CC2)n1", "values": [
      {"measurement": "MABP", "setting": "Rattus norvegicus [1]", "value": -46.7, "unit": "delta mmHg"},
      {"measurement": "HR", "setting": "Rattus norvegicus [2]", "value": 300, "unit": "beats min-1"},
      {"measurement": "MABP", "setting": "Rattus norvegicus [3]", "value": 34.8, "unit": "delta mmHg"},
      {"measurement": "MABP", "setting": "Rattus norvegicus [4]", "value": 17.3, "unit": "delta mmHg"},
      {"measurement": "MABP", "setting": "Rattus norvegicus [5]", "value": 70.2, "unit": "delta mmHg"},
      {"measurement": "MABP", "setting": "Rattus norvegicus [6]", "value": 28.8, "unit": "delta mmHg"},
      {"measurement": "MABP", "setting": "Rattus norvegicus [7]", "value": 9.3, "unit": "delta mmHg"},
      {"measurement": "MABP", "setting": "Rattus norvegicus [8]", "value": 34.5, "unit": "delta mmHg"},
      {"measurement": "MABP", "setting": "Rattus norvegicus [9]", "value": -38.5, "unit": "delta mmHg"},
      {"measurement": "MABP", "setting": "Rattus norvegicus [10]", "value": -49.8, "unit": "delta mmHg"},
      {"measurement": "MABP", "setting": "Rattus norvegicus [11]", "value": 49, "unit": "delta mmHg"},
      {"measurement": "MABP", "setting": "Rattus norvegicus [12]", "value": -47, "unit": "delta mmHg"},
      {"measurement": "HR", "setting": "Rattus norvegicus [13]", "value": 440, "unit": "beats min-1"},
      {"measurement": "MABP", "setting": "Rattus norvegicus [14]", "value": 63, "unit": "delta mmHg"},
      {"measurement": "MABP", "setting": "Rattus norvegicus [15]", "value": 47.8, "unit": "delta mmHg"},
      {"measurement": "MABP", "setting": "Rattus norvegicus [16]", "value": 50.7, "unit": "delta mmHg"},
      {"measurement": "MABP", "setting": "Rattus norvegicus [17]", "value": 35.3, "unit": "delta mmHg"},
      {"measurement": "MABP", "setting": "Rattus norvegicus [18]", "value": 113, "unit": "mmHg"},
      {"measurement": "MABP", "setting": "Rattus norvegicus [19]", "value": 37.3, "unit": "delta mmHg"},
      {"measurement": "MABP", "setting": "Rattus norvegicus [20]", "value": 52.5, "unit": "delta mmHg"},
      {"measurement": "HR", "setting": "Rattus norvegicus [21]", "value": 440, "unit": "beats min-1"},
      {"measurement": "MABP", "setting": "Rattus norvegicus [22]", "value": 132, "unit": "mmHg"},
      {"measurement": "MABP", "setting": "Rattus norvegicus [23]", "value": 45.8, "unit": "delta mmHg"},
      {"measurement": "MABP", "setting": "Rattus norvegicus [24]", "value": 89, "unit": "mmHg"},
      {"measurement": "MABP", "setting": "Rattus norvegicus [25]", "value": -54.5, "unit": "delta mmHg"},
      {"measurement": "MABP", "setting": "Rattus norvegicus [26]", "value": -68.5, "unit": "delta mmHg"},
      {"measurement": "MABP", "setting": "Rattus norvegicus [27]", "value": 29, "unit": "delta mmHg"},
      {"measurement": "MABP", "setting": "Rattus norvegicus [28]", "value": 30.3, "unit": "delta mmHg"},
      {"measurement": "MABP", "setting": "Rattus norvegicus [29]", "value": 55, "unit": "delta mmHg"}
    ]}
  ]
}
